Measured values as given in ChEMBL document CHEMBL1147200, “Synthesis, structural characterization, and in vitro antitumor activity of novel N-(6-chloro-1,1-dioxo-1,4,2-benzodithiazin-3-yl)arylsulfonamides” (2007).

Key:
Format in all cases: functional
5637 = assay: Cytotoxicity against human 5637 cells after 96 hrs; settings: Homo sapiens, 5637, 96 h
Method in brief: (§1)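 Cells plated in 96-well format, left 24 h, then given compound continuously for 96 h. Growth read by staining attached viable cells with crystal violet, washing, redissolving bound dye in 70% ethanol and reading OD at 570 nm. GI50 computed from dose–response data of 5 to 7 independent experiments.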

RT-4 = assay: Cytotoxicity against human RT4 cells after 96 hrs; settings: RT-4, 96 h; method in brief: as §1
A-427 = assay: Cytotoxicity against human A427 cells after 96 hrs; settings: A-427, 96 h; method in brief: as §1
[1] = Cytotoxicity against human LCLC103H cells after 96 hrs; settings: LCLC-103H; method in brief: as §1
DAN-G = assay: Cytotoxicity against human DANG cells after 96 hrs; method in brief: as §1
MCF7 = assay: Cytotoxicity against human MCF7 cells after 96 hrs; settings: MCF7, 96 h; method in brief: as §1

O=C(Oc1cccc2cccnc12)c1cc2c(cc1Cl)SC(N(c1ccc(F)cc1)S(=O)(=O)c1ccc(Cl)cc1)=NS2(=O)=O gave a GI50 5637 of 6.2 µM, a GI50 (RT-4) greater than 20 µM and a GI50 (A-427) of 3.1 µM. The GI50 [1] was 4.6 µM, the GI50 (DAN-G) was 9.3 µM and the GI50 (MCF7) was 3.2 µM.

In the case of COC(=O)c1cc2c(cc1Cl)SC(N(N(C)C)S(=O)(=O)c1ccc(Br)s1)=NS2(=O)=O, the GI50 5637 is reported as 13.7 µM, the GI50 (RT-4) is reported as 18.5 µM and the GI50 (A-427) is reported as 12 µM. For the same compound, the GI50 [1] was 19.1 µM, the GI50 (DAN-G) was 23.7 µM and the GI50 (MCF7) was 10.9 µM.

CCOC(=O)c1cc2c(cc1Cl)SC(N(c1ccccc1)S(=O)(=O)c1ccc(Cl)cc1)=NS2(=O)=O gave a GI50 5637 of 14.3 µM, a GI50 (RT-4) greater than 20 µM and a GI50 (A-427) of 11.7 µM. It also gave a GI50 [1] greater than 20 µM, a GI50 (DAN-G) of 14.8 µM and a GI50 (MCF7) of 9.8 µM.

Work on CCOC(=O)c1cc2c(cc1Cl)SC(N(c1ccc(OC)cc1)S(=O)(=O)c1ccc(Cl)cc1)=NS2(=O)=O yielded a GI50 5637 of 11.9 µM, a GI50 (RT-4) of 23.1 µM and a GI50 (A-427) of 11.2 µM. For the same compound, the GI50 [1] was 19.3 µM, the GI50 (DAN-G) was 12.3 µM and the GI50 (MCF7) was 8.1 µM.

With CCOC(=O)c1cc2c(cc1Cl)SC(N(c1ccc(OC)cc1)S(=O)(=O)c1ccccc1)=NS2(=O)=O the GI50 5637 was 6.5 µM, the GI50 (RT-4) was 16.8 µM and the GI50 (A-427) was 7 µM. For the same compound, the GI50 [1] was 9.3 µM, the GI50 (DAN-G) was 7.6 µM and the GI50 (MCF7) was 4.9 µM.

Work on CCOC(=O)c1cc2c(cc1Cl)SC(N(c1ccc(F)cc1)S(=O)(=O)c1ccc(OC)cc1)=NS2(=O)=O yielded a GI50 5637 of 12.1 µM, a GI50 (RT-4) of 19 µM and a GI50 (A-427) of 8.4 µM. It also gave a GI50 [1] of 17.5 µM, a GI50 (DAN-G) of 12 µM and a GI50 (MCF7) of 5.8 µM.

With Cc1cc2c(cc1Cl)SC(N(c1ccc(Cl)cc1)S(=O)(=O)c1ccccc1)=NS2(=O)=O the GI50 5637 was 9.6 µM, the GI50 (RT-4) was 22 µM and the GI50 (A-427) was 9.2 µM. It also gave a GI50 [1] of 12.4 µM, a GI50 (DAN-G) of 9.9 µM and a GI50 (MCF7) of 8.1 µM.

In the case of Cc1cc2c(cc1Cl)SC(N(N(C)C)S(=O)(=O)c1ccc(Cl)cc1)=NS2(=O)=O, the GI50 5637 is reported as 19.2 µM, the GI50 (RT-4) is reported as greater than 20 µM and the GI50 (A-427) is reported as 15.6 µM. For the same compound, the GI50 [1] was greater than 20 µM, the GI50 (DAN-G) was 23.5 µM and the GI50 (MCF7) was 12.3 µM.

Work on COC(=O)c1cc2c(cc1Cl)SC(N(N(C)C)S(=O)(=O)c1ccc(Cl)cc1)=NS2(=O)=O yielded a GI50 5637 of 12.6 µM, a GI50 (RT-4) of 18.5 µM and a GI50 (A-427) of 10.2 µM. It also gave a GI50 [1] of 19.6 µM, a GI50 (DAN-G) of 18.7 µM and a GI50 (MCF7) of 8.7 µM.

Compound CCOC(=O)c1cc2c(cc1Cl)SC(N(c1ccc(OC)cc1)S(=O)(=O)c1ccc(Cl)cc1Cl)=NS2(=O)=O has a GI50 5637 of 2.3 µM, a GI50 (RT-4) of 6.3 µM and a GI50 (A-427) of 4.1 µM. The GI50 [1] was 2.8 µM, the GI50 (DAN-G) was 3.1 µM and the GI50 (MCF7) was 2.4 µM.

With Cc1cc2c(cc1Cl)SC(N(c1ccccc1Cl)S(=O)(=O)c1ccc(Br)s1)=NS2(=O)=O the GI50 5637 was 7.5 µM, the GI50 (RT-4) was 28.6 µM and the GI50 (A-427) was 8.2 µM. It also gave a GI50 [1] of 11.9 µM, a GI50 (DAN-G) of 9.4 µM and a GI50 (MCF7) of 6.5 µM.

O=C(Oc1cccc2cccnc12)c1cc2c(cc1Cl)SC(N(c1ccc(F)cc1)S(=O)(=O)c1ccc(Br)s1)=NS2(=O)=O showed a GI50 5637 of 5.1 µM, a GI50 (RT-4) greater than 20 µM and a GI50 (A-427) of 3.4 µM. For the same compound, the GI50 [1] was 5.3 µM, the GI50 (DAN-G) was 8.2 µM and the GI50 (MCF7) was 3.2 µM.
